Data set [1] concerns Plasmodium falciparum. Briefly: Anti-parasitic activity against CQ-sensitive Plasmodium falciparum D10 assessed as growth inhibition by measuring increase in LDH release after 72 hrs by spectrophotometric method. The conditions noted are these: D10, 72 h. The data set is classed as functional. The essentials: (§1)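 Asynchronous cultures (parasitemia 1–1.5%, 1% final hematocrit, human A+ RBCs) in RPMI 1640 with 1% AlbuMax, 0.01% hypoxanthine, 20 mM HEPES, 2 mM glutamine. Serial dilutions from DMSO stocks (final DMSO <1%). IC50 as mean ± SD of ≥3 experiments in duplicate.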
A general note: Release of lactate dehydrogenase indicates damage to the cell membrane.

The subject of data set [2] is Plasmodium falciparum. In words: Anti-parasitic activity against CQ-resistant Plasmodium falciparum W2 assessed as growth inhibition by measuring increase in LDH release after 72 hrs by spectrophotometric method. Conditions: W2, 72 h. The data set is classed as functional. The procedure, abridged: as §1
Data set [3] relates to Escherichia coli. In words: Inhibition of Escherichia coli ClpB ATP hydrolysis activity at 2 uM after 15 mins by spectrophotometric method. The essentials: (§2)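 E. coli ClpB (concentration as monomer) assayed at 37 °C in 100 mM Tris/HCl pH 8, 1 mM DTT, 1 mM EDTA, 10 mM MgCl2. Reaction started by adding ClpB to buffer holding compound (DMSO stock diluted in buffer) and 4 mM ATP. Inorganic phosphate released from ATP quantified; matching DMSO amounts as controls.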

Data set [4] can be described thus: Selectivity index, ratio of IC50 for SV40 large T-antigen 38 immortalized HMEC1 cells to IC50 for CQ-sensitive Plasmodium falciparum D10. It counts as toxicity. The conditions noted are these: human, read-out: Ratio IC50.
The nature of data set [5]: Half-life in human liver microsomes at 1 uM in presence of NADPH by HPLC-MS/MS method. The data set is classed as ADME, microsome.
A short description of data set [6]: Selectivity index, ratio of IC50 for SV40 large T-antigen 38 immortalized HMEC1 cells to IC50 for CQ-resistant Plasmodium falciparum W2. The conditions noted are these: human, read-out: Ratio IC50. The data set is classed as toxicity.
Data set [7] deals with Plasmodium falciparum. In words: Antiparasitic activity against Plasmodium falciparum 3D7 infected in erythrocytes after 72 hrs by SYBR Green 1 dye-based assay. It counts as functional, cell-based. Conditions: 3D7, 72 h.
Data set [8] is described as follows: Inhibition of recombinant histidine-tagged Plasmodium falciparum choline kinase expressed in Escherichia coli using choline as substrate after 30 mins by HTRF method.
Data set [9] deals with HMEC-1. Briefly: Antiproliferative activity against SV40 large T-antigen 38 immortalized HMEC1 cells after 72 hrs by MTT assay. It counts as cell-based. The conditions noted are these: Homo sapiens, HMEC-1, 72 h. The essentials: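 HMEC-1 cells (SV40 large T-antigen immortalized) grown in MCDB 131 with 10% fetal calf serum, 10 ng/mL EGF, 1 μg/mL hydrocortisone, 2 mM glutamine, penicillin/streptomycin, 20 mM Hepes. Treated with serial dilutions for 72 h; proliferation read by MTT. IC50 = dose inhibiting growth 50%; mean and SD of at least three experiments in duplicate.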

Data set [10] can be described thus: Stability of the compound in RPMI 1640 medium at 1 uM up to 24 hrs by HPLC-MS/MS method. The data set is classed as physicochemical.
Data set [11] concerns Escherichia coli. Briefly: Inhibition of Escherichia coli ClpB ATP hydrolysis activity at 1.7 uM after 15 mins by spectrophotometric method. The essentials:
as §2

Data set [12] deals with Escherichia coli. In words: Inhibition of Escherichia coli ClpB ATP hydrolysis activity at 1.5 uM preincubated for 21 mins followed by ATP addition by spectrophotometric method. The essentials: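 E. coli ClpB ATPase in 100 mM Tris/HCl pH 8, 1 mM DTT, 1 mM EDTA, 10 mM MgCl2, 37 °C. ClpB and compound (DMSO stock diluted in buffer) combined first; reaction started by adding ATP. ATP hydrolysis followed as inorganic phosphate generated; equivalent DMSO amounts served as controls.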

In data set [13] the test system is Escherichia coli. Briefly: Inhibition of Escherichia coli ClpB ATP hydrolysis activity at 1.5 uM after 15 mins by spectrophotometric method. The essentials: as §2

Each structure is given as a SMILES string. Active and inactive are the calls of the source. Some results are limits rather than exact numbers.

One may read the IC50 as the concentration that inhibits the measured activity by half. What is called half-life is the time needed for the level to fall by half in the phase considered. The EC50 is the concentration giving half of the maximal effect.

Turning to `C[C@@H]1CN(C(=O)c2sc3ccccc3c2O)C[C@H](C)O1`, the IC50 in data set [1] and in data set [2] was > 15 µM in each case.
As to `O=C(c1cc2ccccc2s1)N1CCOCC1`, the IC50 in data set [1] and in data set [2] was > 15 µM each time.
`C[C@@H]1CN(C(=O)c2sc3ccccc3c2Cl)C[C@H](C)O1`: the inhibition entry in [3] is “inactive”. For the same compound, the selectivity ratio in [4] and in data set [6] was 250 to 5000 each time. The IC50 in [1] stood at 0.037 µM; in [8], 6.3 µM; in [9], 195 µM; in data set [2], 0.184 µM. Besides, the half-life at 1 µM in data set [5] is 40 min. This compound also returned an EC50 in data set [7] of 0.3 µM. Further, the Stability result in data set [10] is recorded as “Stable”.
In the case of `CC1CN(C(=O)c2sc3ccccc3c2Cl)CC(C)N1` (stereo unspecified), the IC50 amounted to 4.91 µM in data set [1] and 14.7 µM in [2].
In the case of `Cc1ccc2c(Cl)c(C(=O)N3C[C@@H](C)O[C@@H](C)C3)sc2c1`, the selectivity ratio in [4] and in [6] was 250 to 5000 each time. Further, the IC50 in data set [1] was determined as 0.086 µM; in data set [9], 201 µM; in data set [2], 0.596 µM.
In the case of `C[C@@H]1CN(C(=O)c2cc3ccccc3s2)C[C@H](C)N1`, the IC50 in data set [1] and in [2] was > 15 µM in each case.
As to `C[C@@H]1CN(C(=O)c2sc3ccccc3c2Cl)C[C@@H](C)O1`, the selectivity ratio in data set [4] and in data set [6] was 250 to 5000 each time. The IC50 in data set [1] turned out to be 0.645 µM; in [9] it was 154 µM; in [2], 2.69 µM.
Take `Cc1c(C(=O)N2C[C@@H](C)O[C@@H](C)C2)sc2ccccc12`: the selectivity ratio in data set [4] and in data set [6] was 250 to 5000 throughout. Besides, the IC50 in data set [1] turned out to be 0.226 µM; in [9] it was 142 µM; in data set [2], 0.753 µM. Further, the half-life at 1 µM in [5] is 44 min. Further, the inhibition result in data set [11] is “inactive”.
In the case of `COc1c(C(=O)N2C[C@@H](C)O[C@@H](C)C2)sc2ccccc12`, the figures for the IC50 in data set [1] and in data set [2] were 0.429 µM and 1.73 µM, respectively.
In the case of `CC1CC(C)CN(C(=O)c2sc3ccccc3c2Cl)C1` (stereo unspecified), the selectivity ratio in data set [4] and in [6] was 250 to 5000 each time. The values for the IC50 in data set [1], in data set [9] and in data set [2] were 0.1 µM, 149 µM and 0.461 µM, respectively.
With `C[C@@H]1CN(C(=O)c2cc3ccccc3s2)C[C@H](C)O1`, the values for the IC50 in data set [1] and in data set [2] were 1.82 µM and 8.54 µM, respectively.
Taken in the same sequence, the figures for `C[C@@H]1CN(C(=O)c2nc3ccccc3s2)C[C@H](C)O1` were 9.79 µM and > 15 µM.
On the same counts, the results for `C[C@@H]1CN(C(=O)c2sc3c(Cl)c(Cl)ccc3c2Cl)C[C@H](C)O1` are 2.22 µM and 7.44 µM.
As for `C[C@@H]1CN(C(=O)c2sc3ccccc3c2NCc2ccccc2)C[C@H](C)O1`, the IC50 in data set [1] is 2.62 µM; in data set [2] it was 9.77 µM.
On to `C[C@@H]1CN(C(=O)c2sc3ccccc3c2OCc2ccc(Cl)cc2)C[C@H](C)O1`, for which the selectivity ratio in data set [4] and in [6] was 250 to 5000 in each case. For the same compound, the results for the IC50 in [1], in data set [9] and in data set [2] were 0.186 µM, 48 µM and 0.728 µM, respectively.
For `CCN(CC)CCCC(C)Nc1ccnc2cc(Cl)ccc12` (stereo unspecified) [CHLOROQUINE], the IC50 in [9] is > 100 µM.
As for `COc1ccc(COc2c(C(=O)N3C[C@@H](C)O[C@@H](C)C3)sc3ccccc23)cc1`, the selectivity ratio in data set [4] and in [6] was 250 to 5000 in each case. The IC50 in [1] worked out at 0.146 µM; in data set [9] it was 83 µM; in [2] it was 0.877 µM.
Turning to `O=C(Nc1ccccc1)c1sc2ccccc2c1Cl`, the IC50 in data set [1] and in [2] was > 15 µM in each case.
As for `C[C@@H]1CN(C(=O)c2sc3cc(F)ccc3c2Cl)C[C@H](C)O1`, the IC50 in data set [1] was 0.074 µM; in data set [2], 0.455 µM. The Stability entry in data set [10] is recorded as “Stable”.
Regarding `C[C@@H]1CN(C(=O)c2sc3ccccc3c2OCc2ccccc2)C[C@H](C)O1`, the selectivity ratio in data set [4] and in data set [6] was 250 to 5000 each time. In addition, the inhibition result in [12] and in data set [13] was “inactive” throughout. Besides, the IC50 in data set [1] amounted to 0.038 µM; in [9] it was 73 µM; in data set [2], 0.142 µM. Besides, the half-life at 1 µM in data set [5] was determined as 2.1 min.
With `C[C@@H]1CN(C(=O)c2sc3ccccc3c2N)C[C@H](C)O1`, the values for the IC50 in data set [1] and in data set [2] were 8.76 µM and > 15 µM, respectively.
On the same counts, the results for `CC1CN(C(=O)c2cc3ccccc3[nH]2)CC(C)N1` (stereo unspecified) are > 15 µM and > 15 µM.
On the same counts, the results for `CN1CCN(C(=O)c2cc3ccccc3s2)CC1` are > 15 µM and > 15 µM.
As for `O=C(NC12CC3CC(CC(C3)C1)C2)c1sc2ccccc2c1Cl`, the IC50 in [1] and in data set [2] was > 15 µM each time.
For `CCc1c(C(=O)N2C[C@@H](C)O[C@@H](C)C2)sc2ccccc12`, the IC50 in [1] was 0.682 µM; in data set [2], 2.31 µM.
For the compound `O=C(c1sc2ccccc2c1Cl)N1CCCCC1`, the IC50 in data set [1] and in data set [2] was > 15 µM each time.
Turning to `O=C(c1sc2ccccc2c1Cl)N1CCOCC1`, the IC50 in data set [1] and in data set [2] was > 15 µM throughout.
With `C[C@@H]1CN(C(=O)c2sc3cc(Cl)ccc3c2Cl)C[C@H](C)O1`, the IC50 in data set [1] stood at 0.407 µM; in data set [2], 2.09 µM.
For `O=C(Nc1ccccn1)c1sc2ccccc2c1Cl`, the IC50 in [1] and in [2] was > 15 µM in each case.
As to `C[C@@H]1CN(C(=O)c2cc3ccccc3o2)C[C@H](C)O1`, the IC50 in data set [1] and in data set [2] was > 15 µM in each case.
Take `C[C@@H]1CN(C(=O)c2sc3ccccc3c2OCc2ccc(F)c(F)c2)C[C@H](C)O1`: the selectivity ratio in [4] and in data set [6] was 250 to 5000 each time. Also, the IC50 in [1] came out at 0.141 µM; in data set [9], 97 µM; in [2], 0.747 µM.
On to `CC(=O)N1CCN(C(=O)c2cc3ccccc3s2)CC1`, for which the IC50 was found to be 10.9 µM in [1] and 7.75 µM in data set [2].
Turning to `O=C(Nc1ccncc1)c1sc2ccccc2c1Cl`, the IC50 in [1] and in data set [2] was > 15 µM each time. Moreover, the Stability entry in data set [10] is recorded as “Stable”.
Consider `C[C@@H]1CN(C(=O)c2cc3ccccc3[nH]2)C[C@H](C)O1`, for which the IC50 in [1] and in [2] was > 15 µM each time.
For the compound `CC1CN(C(=O)c2sc3ccccc3c2Cl)CC(C)O1` (stereo unspecified), the IC50 in [2] was 0.26 µM.
With `CC1CN(C(=O)c2cc3ccccc3o2)CC(C)N1` (stereo unspecified), the concentration for half-maximal inhibition (IC50) in data set [1] and in data set [2] was > 15 µM each time.
With `CCN(CC)C(=O)c1sc2ccccc2c1Cl`, the IC50 in [1] and in data set [2] was > 15 µM throughout.
